Results taken from ChEMBL document CHEMBL1121810, “Antihypertensive activity of 6-arylpyrido[2,3-d]pyrimidin-7-amine derivatives” (1981).

How the values were obtained:
Type in all cases: functional
[1] = system: Rattus norvegicus; assay: Maximum percent decrease in heart rate of spontaneously hypertensive rats, 24 hours after peroral administration of 50 mg/kg of compound; details: route oral
Outline: (§1)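 Heart rate was derived from the pulsatile arterial pressure signal in conscious catheterized male SHR (22-24 weeks, 250-350 g), with continuous monitoring sampled 3 min per 30 min. Drug was given by gavage as a 4% gum acacia suspension at 2 mL/kg, dose as free base, to groups of 3-4 rats with mean pressure >150 mmHg. Individual 30-min means were compared with pretreatment values.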

[2] = system: Rattus norvegicus; assay: (§2) Max effect on heart rate of spontaneously hypertensive rats, 3-5 hr after peroral administration of 3 mg/kg of compound; details: route oral; outline: as §1
[3] = system: Rattus norvegicus; assay: Effect on heart rate of spontaneously hypertensive rats, 10 hr after peroral administration at 50 mg/kg; details: route oral; outline: as §1
[4] = system: Rattus norvegicus; assay: Effect on heart rate of spontaneously hypertensive rats, 24 hr after peroral administration at 50 mg/kg; details: route oral; outline: as §1
[5] = system: Rattus norvegicus; assay: Effect on heart rate of spontaneously hypertensive rats, 2 hr after peroral administration at 50 mg/kg; details: route oral; outline: as §1
[6] = system: Rattus norvegicus; assay: Max effect on heart rate of spontaneously hypertensive rats, 3-5 hr after peroral administration of 10 mg/kg of compound; details: route oral; outline: as §1
[7] = system: Rattus norvegicus; assay: Max effect on heart rate of spontaneously hypertensive rats, 3-5 hr after peroral administration of 10 mg/kg of compound; significant decrease observed on 2nd and 3rd days; details: route oral; outline: as §1
[8] = system: Rattus norvegicus; assay: as §2; details: route oral; outline: as §1; remark: listed apart in the source
[9] = system: Rattus norvegicus; assay: Max effect on heart rate of spontaneously hypertensive rats, 3-5 hr after peroral administration of 3 mg/kg of compound; significant decrease observed on 2nd and 3rd days; details: route oral; outline: as §1
[10] = system: Rattus norvegicus; assay: Maximum percent decrease in heart rate of spontaneously hypertensive rats, 4 hours after peroral administration of 50 mg/kg of compound; details: route oral; outline: as §1
[11] = system: Rattus norvegicus; assay: Maximum percent decrease in heart rate of spontaneously hypertensive rats, 10 hours after peroral administration of 50 mg/kg of compound; details: route oral; outline: as §1
[12] = system: Rattus norvegicus; assay: Effect on heart rate of spontaneously hypertensive rats, 10 hr after peroral administration of 10 mg/kg of compound; details: route oral; outline: as §1
[13] = system: Rattus norvegicus; assay: Effect on heart rate of spontaneously hypertensive rats, 10 hr after peroral administration of 3 mg/kg of compound; details: route oral; outline: as §1
[14] = system: Rattus norvegicus; assay: Effect on heart rate of spontaneously hypertensive rats, 24 hr after peroral administration of 10 mg/kg of compound; details: route oral; outline: as §1
[15] = system: Rattus norvegicus; assay: Effect on heart rate of spontaneously hypertensive rats, 24 hr after peroral administration of 3 mg/kg of compound; details: route oral; outline: as §1
[16] = system: Rattus norvegicus; assay: Effect on heart rate of spontaneously hypertensive rats, 2 hr after peroral administration of 10 mg/kg of compound; details: route oral; outline: as §1
[17] = system: Rattus norvegicus; assay: Effect on heart rate of spontaneously hypertensive rats, 2 hr after peroral administration of 3 mg/kg of compound; details: route oral; outline: as §1
[18] = species on record: Rattus norvegicus; assay: Dose required to lower blood pressure by 30mmHg, 5-h post treatment
Outline: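 Conscious male SHR (22-24 weeks, 250-350 g) with indwelling catheters for continuous blood pressure and heart rate monitoring; only rats with mean pressure >150 mmHg and pulse pressure >25 mmHg were used. Oral gavage of a suspension in 4% gum acacia (2 mL/kg), doses as free base, groups of 3-4. Mean pressure was sampled 3 min per 30 min and compared with pretreatment; the value is the dose lowering pressure by 30 mmHg at 5 h.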

[19] = system: Rattus norvegicus; assay: Maximum percent decrease in heart rate of spontaneously hypertensive rats, 6 hours after peroral administration of 50 mg/kg of compound; details: route oral
Outline: (§3)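 Conscious male SHR (Kyoto-Wistar origin, 22-24 weeks, 250-350 g; mean BP >150 mmHg, pulse pressure >25 mmHg) with indwelling catheters, ~0.8 mL heparinized saline/day. Dosed by gavage as a 4% gum acacia suspension, 2 mL/kg, free-base doses, 3-4 rats per group. Heart rate was derived from the pulsatile pressure signal, sampled 3 min every 30 min, and 30-min means were compared with pretreatment values.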

[20] = system: Rattus norvegicus; assay: Effect on heart rate of spontaneously hypertensive rats, 18 hr after peroral administration of 10 mg/kg of compound; details: route oral; outline: as §1
[21] = system: Rattus norvegicus; assay: Maximum percent decrease in heart rate of spontaneously hypertensive rats, 8 hr after peroral administration of 50 mg/kg of compound; details: route oral; outline: as §3
[22] = system: Rattus norvegicus; assay: Effect on heart rate of spontaneously hypertensive rats, 24 hours after peroral administration of 50 mg/kg of compound; details: route oral; outline: as §1
[23] = system: Rattus norvegicus; assay: Effect on heart rate of spontaneously hypertensive rats,24hours after peroral administration of 10 mg/kg of compound; details: route oral; outline: as §1

SMILES | Activity rating [3] | Activity rating [4] | Activity rating [5] | Activity rating [12] | Activity rating [16] | also measured
Nc1nc2ncncc2cc1-c1c(Cl)cccc1Cl | 0 | 2 | 0 |  |  | Decrease [1]: 22%; Activity rating [2]: 0; Activity rating [6]: 0; Activity rating [7]: 0; Activity rating [8]: 0; Activity rating [9]: 0
Cc1ncc2cc(-c3ccccc3C)c(N)nc2n1 | 1 | 1 | 1 |  |  | Decrease [10]: 22%
Cc1ncc2cc(-c3c(Cl)cccc3Cl)c(N)nc2n1 | 3 | 3 | 1 | 1 | 1 | Decrease [11]: 32%; Activity rating [13]: 1; Activity rating [14]: 1; Activity rating [15]: 1; Activity rating [17]: 1; ED30 [18]: 17 mg/kg; LD50 [18]: > 7000 mg/kg
Cc1ncc2cc(-c3c(Br)cccc3Br)c(N)nc2n1 | 2 | 2 | 2 | 2 | 1 | Decrease [19]: 28%; Activity rating [20]: 1
Cc1ncc2cc(-c3ccccc3Cl)c(N)nc2n1 | 1 | 1 | 0 |  |  | Decrease [21]: 16%
Nc1nc2ncncc2cc1-c1ccccc1Cl | 0 |  | 0 |  |  | Activity rating [22]: 0
Nc1ncc2cc(-c3c(Cl)cccc3Cl)c(N)nc2n1 | 1 | 2 | 0 | 0 | 0 | Decrease [1]: 18%; Activity rating [23]: 1
